Source: ChEMBL document CHEMBL5058577, “EUbOPEN Chemogenomics Library 2 (Multiplex)” (2022)

Tested on: Fibroblast
Test: Multiplex assay against human fibroblast
Assay type: toxicity, cell-based
Summary of the method: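 Imaging took place on a CQ1 microscope at 37°C and 5% CO2 once compound had been added to live cells stained at seeding with Hoechst33342, BioTracker Green Microtubule Cytoskeleton Dye, MitoTracker Red and Annexin V Alexa Fluor 680. CellPathfinder machine-learning gating classed cells as Hoechst high-intensity objects or normal cells, classed normal cells as having healthy, pyknosed or fragmented nuclei, and classed pyknosed cells as mitotic or apoptotic. Tubulin, mitochondrial-mass and membrane-permeability phenotypes are per cents of the healthy-nucleus cells.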

[1] = 12 h, 1 µM, compound concentration 1 uM, replicate 1
[2] = 12 h, 1 µM, compound concentration 1 uM, replicate 2
[3] = 12 h, 10 µM, compound concentration 10 uM, replicate 1
[4] = 12 h, 10 µM, compound concentration 10 uM, replicate 2
[5] = 24 h, 1 µM, compound concentration 1 uM, replicate 1
[6] = 24 h, 1 µM, compound concentration 1 uM, replicate 2
[7] = 24 h, 10 µM, compound concentration 10 uM, replicate 1
[8] = 24 h, 10 µM, compound concentration 10 uM, replicate 2
[9] = 48 h, 1 µM, compound concentration 1 uM, replicate 1
[10] = 48 h, 1 µM, compound concentration 1 uM, replicate 2
[11] = 48 h, 10 µM, compound concentration 10 uM, replicate 1
[12] = 48 h, 10 µM, compound concentration 10 uM, replicate 2

## Cc1cc(=O)n(C)c2cc(N3C(=O)CC[C@H](NS(=O)(=O)CC(C)C)[C@H]3c3ccc(Cl)cc3)ccc12
[1]
  Population Apoptotic (%): 31%
  Population Fragmented Nuclei (%): 16%
  Population Healthy Nuclei (%): 56%
  Population Hoechst High Intensity Objects (%): 2%
  Population Membrane Permeable-Phenotype (%): 0%
  Population Mitochondria Different-Phenotype (%): 4%
  Population Mitotic Cells (%): 68%
  Population Normal (%): 97%
  Population Pyknosed Nuclei (%): 26%
  Population Tubulin-Different-Phenotype (%): 34%
  Total Cell Count: 135
[2]
  Population Apoptotic (%): 38%
  Population Fragmented Nuclei (%): 20%
  Population Healthy Nuclei (%): 38%
  Population Hoechst High Intensity Objects (%): 10%
  Population Membrane Permeable-Phenotype (%): 8%
  Population Mitotic Cells (%): 62%
  Population Normal (%): 89%
  Population Pyknosed Nuclei (%): 40%
  Population Tubulin-Different-Phenotype (%): 61%
  Total Cell Count: 137
[3]
  Population Apoptotic (%): 41%
  Population Fragmented Nuclei (%): 11%
  Population Healthy Nuclei (%): 40%
  Population Hoechst High Intensity Objects (%): 3%
  Population Membrane Permeable-Phenotype (%): 1%
  Population Mitochondria Different-Phenotype (%): 8%
  Population Mitotic Cells (%): 58%
  Population Normal (%): 96%
  Population Pyknosed Nuclei (%): 48%
  Population Tubulin-Different-Phenotype (%): 86%
  Total Cell Count: 149
[4]
  Population Apoptotic (%): 18%
  Population Fragmented Nuclei (%): 26%
  Population Healthy Nuclei (%): 31%
  Population Hoechst High Intensity Objects (%): 11%
  Population Membrane Permeable-Phenotype (%): 8%
  Population Mitotic Cells (%): 82%
  Population Normal (%): 88%
  Population Pyknosed Nuclei (%): 42%
  Population Tubulin-Different-Phenotype (%): 94%
  Total Cell Count: 133
[5]
  Population Apoptotic (%): 34%
  Population Fragmented Nuclei (%): 18%
  Population Healthy Nuclei (%): 62%
  Population Hoechst High Intensity Objects (%): 2%
  Population Membrane Permeable-Phenotype (%): 1%
  Population Mitochondria Different-Phenotype (%): 4%
  Population Mitotic Cells (%): 65%
  Population Normal (%): 97%
  Population Pyknosed Nuclei (%): 18%
  Population Tubulin-Different-Phenotype (%): 24%
  Total Cell Count: 140
[6]
  Population Apoptotic (%): 50%
  Population Fragmented Nuclei (%): 26%
  Population Healthy Nuclei (%): 44%
  Population Hoechst High Intensity Objects (%): 10%
  Population Membrane Permeable-Phenotype (%): 13%
  Population Mitochondria Different-Phenotype (%): 5%
  Population Mitotic Cells (%): 50%
  Population Normal (%): 89%
  Population Pyknosed Nuclei (%): 29%
  Population Tubulin-Different-Phenotype (%): 70%
  Total Cell Count: 128
[7]
  Population Apoptotic (%): 43%
  Population Fragmented Nuclei (%): 14%
  Population Healthy Nuclei (%): 46%
  Population Hoechst High Intensity Objects (%): 10%
  Population Membrane Permeable-Phenotype (%): 0%
  Population Mitochondria Different-Phenotype (%): 19%
  Population Mitotic Cells (%): 56%
  Population Normal (%): 90%
  Population Pyknosed Nuclei (%): 39%
  Population Tubulin-Different-Phenotype (%): 88%
  Total Cell Count: 150
[8]
  Population Apoptotic (%): 42%
  Population Fragmented Nuclei (%): 28%
  Population Healthy Nuclei (%): 26%
  Population Hoechst High Intensity Objects (%): 8%
  Population Membrane Permeable-Phenotype (%): 17%
  Population Mitochondria Different-Phenotype (%): 8%
  Population Mitotic Cells (%): 57%
  Population Normal (%): 91%
  Population Pyknosed Nuclei (%): 45%
  Population Tubulin-Different-Phenotype (%): 85%
  Total Cell Count: 143
[9]
  Population Apoptotic (%): 48%
  Population Fragmented Nuclei (%): 27%
  Population Healthy Nuclei (%): 54%
  Population Hoechst High Intensity Objects (%): 2%
  Population Membrane Permeable-Phenotype (%): 1%
  Population Mitochondria Different-Phenotype (%): 2%
  Population Mitotic Cells (%): 52%
  Population Normal (%): 97%
  Population Pyknosed Nuclei (%): 18%
  Population Tubulin-Different-Phenotype (%): 27%
  Total Cell Count: 141
[10]
  Population Apoptotic (%): 46%
  Population Fragmented Nuclei (%): 35%
  Population Hoechst High Intensity Objects (%): 7%
  Population Membrane Permeable-Phenotype (%): 8%
  Population Mitochondria Different-Phenotype (%): 8%
  Population Mitotic Cells (%): 53%
  Population Normal (%): 92%
  Population Pyknosed Nuclei (%): 9%
  Population Tubulin-Different-Phenotype (%): 73%
  Total Cell Count: 142
[11]
  Population Apoptotic (%): 61%
  Population Fragmented Nuclei (%): 23%
  Population Healthy Nuclei (%): 38%
  Population Hoechst High Intensity Objects (%): 15%
  Population Membrane Permeable-Phenotype (%): 0%
  Population Mitochondria Different-Phenotype (%): 24%
  Population Mitotic Cells (%): 38%
  Population Normal (%): 84%
  Population Pyknosed Nuclei (%): 37%
  Population Tubulin-Different-Phenotype (%): 92%
  Total Cell Count: 153
[12]
  Population Apoptotic (%): 54%
  Population Fragmented Nuclei (%): 34%
  Population Healthy Nuclei (%): 37%
  Population Hoechst High Intensity Objects (%): 10%
  Population Membrane Permeable-Phenotype (%): 25%
  Population Mitochondria Different-Phenotype (%): 8%
  Population Mitotic Cells (%): 45%
  Population Normal (%): 89%
  Population Pyknosed Nuclei (%): 27%
  Population Tubulin-Different-Phenotype (%): 87%
  Total Cell Count: 141
